{"data": "Results from different studies", "target": "Serine/threonine-protein kinase N2 (PKN2, Homo sapiens, UniProt Q16513)"}
{"Compound": "Cc1ccc(Nc2nccc(N(C)c3ccc4c(C)n(C)nc4c3)n2)cc1S(N)(=O)=O", "read-out": "enzyme activity", "mode": "inhibitor", "tested at": "10 µM", "measurement": "inhibition", "result": "34%"}
{"Compound": "c1cnn2ncc(-c3ccnc(N4CCC45COC5)n3)c2c1", "read-out": "binding", "tested at": "1 µM", "measurement": "remaining binding", "result": "89%"}
{"Compound": "COc1cc(Nc2cnc(C#N)c(O[C@H](C)CN(C)C)n2)ncc1-c1cnn(C)c1", "read-out": "enzyme activity", "mode": "inhibitor", "technique": "radiometric", "tested at": "10 µM", "measurement": "remaining activity", "result": "86%"}
{"Compound": "Cc1cc(NC(=O)c2cccc3cc(-c4cccc5[nH]nc(N)c45)ccc23)ccc1F", "read-out": "enzyme activity", "mode": "inhibitor", "tested at": "0.1 µM", "measurement": "activity vs control", "result": "101%"}
{"Compound": "Cn1c(=O)n(-c2ccc(C(C)(C)C#N)cc2)c2c3cc(-c4cnc5ccccc5c4)ccc3ncc21", "read-out": "enzyme activity", "mode": "inhibitor", "tested at": "10 µM", "measurement": "remaining activity", "result": "74%"}
{"Compound": "Cc1cnc(NC2CCOCC2)nc1-n1cnc(C(=O)NC(CN)c2cc(F)cc(Cl)c2)c1 (centres unmarked)", "read-out": "enzyme activity", "mode": "inhibitor", "technique": "radiometric", "tested at": "1 µM", "measurement": "remaining activity", "result": "63%"}
{"Compound": "c1ccc(CNc2nc(N3CCOc4ccccc43)nc3c2CCCC3)cc1", "read-out": "target engagement in cells", "mode": "inhibitor", "technique": "chemoproteomics", "tested at": "20 mM", "measurement": "inhibition", "result": "9.1%"}
{"Compound": "NS(=O)(=O)c1cc(NC(=O)Cc2ccccc2)ccc1Oc1cccc(Cl)c1", "read-out": "cell-free assay", "technique": "competition with immobilised ligand", "tested at": "1 µM", "measurement": "remaining binding", "result": "90%"}
{"Compound": "CC(C)(C)c1nc2c(s1)c1nc(N)ncc1c1ccc(NS(=O)(=O)c3c(F)cccc3F)c(F)c12", "read-out": "enzyme activity", "mode": "inhibitor", "technique": "radiometric", "tested at": "1 µM", "measurement": "remaining activity", "result": "91%"}
{"Compound": "CCCOc1ccc(OC)c(F)c1C(=O)c1ccc(C(=O)N[C@@H]2CNC[C@H]2NC(=O)c2ccc3[nH]ncc3c2)cc1", "read-out": "enzyme activity", "mode": "inhibitor", "tested at": "0.5 µM", "measurement": "remaining activity", "result": "14%"}
{"Compound": "Cc1ccc(C(=O)NCc2ccsc2)cc1C#Cc1cn(C(C)C)c2ncnc(N)c12", "read-out": "enzyme activity", "mode": "inhibitor", "tested at": "1 µM", "measurement": "activity vs control", "result": "113%"}
{"Compound": "CC(C)(C)C(=O)c1sc(NC2CCCCC2)nc1N", "read-out": "enzyme activity", "mode": "inhibitor", "tested at": "10 µM", "measurement": "remaining activity", "result": "95%"}
{"Compound": "C[C@@]1(Cc2ccc(C#N)cc2)C(=O)N(c2cc(Cl)cc(Cl)c2)c2ncc(C(=O)NC3(c4nc(C5CCC5)no4)CC3)n21", "read-out": "cell-free assay", "technique": "competition with immobilised ligand", "tested at": "1 µM", "measurement": "remaining binding", "result": "100%"}
{"Compound": "Cn1c2c(c3ccc(Cl)c(Cl)c31)C(C#N)C1(CCCC1)NC2=O (centres unmarked)", "read-out": "thermal stability", "technique": "DSF", "tested at": "10 µM", "measurement": "ΔTm", "result": "0 °C"}
{"Compound": "CC(C)CC(=O)N1CCc2nc(-c3ccc(Br)cc3)nc(N(C)Cc3ccccc3)c2C1", "read-out": "cell-free assay", "technique": "competition with immobilised ligand", "tested at": "0.1 µM", "measurement": "remaining binding", "result": "80%"}
{"Compound": "COc1cc(/C=C/C(=O)CC(=O)/C=C/c2ccc(O)c(OC)c2)ccc1O", "read-out": "enzyme activity", "mode": "inhibitor", "tested at": "1 µM", "measurement": "activity vs control", "result": "114%"}
{"Compound": "CCCCN(CCCC)C(=O)CN1C[C@H](c2cc(OC)c3c(c2)OCO3)[C@@H](C(=O)O)[C@@H]1CC(C)(C)CCC", "read-out": "cell-free assay", "technique": "competition with immobilised ligand", "tested at": "1 µM", "measurement": "remaining binding", "result": "100%"}
{"Compound": "O=C1NC(=O)c2cc(Nc3ccc(F)cc3)c(Nc3ccc(F)cc3)cc21", "read-out": "cell-free assay", "tested at": "0.5 µM", "measurement": "remaining signal", "result": "102%"}
{"Compound": "CNCc1ccc(-c2cc(-c3nc(-c4ccc(S(=O)(=O)C(C)C)cc4)cnc3N)on2)cc1", "read-out": "enzyme activity", "mode": "inhibitor", "tested at": "2 µM", "measurement": "inhibition", "result": "82%"}
{"Compound": "CC(=O)C1=C(C)N(c2cccc(C(F)(F)F)c2)C(=O)N[C@@H]1c1ccc(C#N)nc1", "read-out": "cell-free assay", "technique": "competition with immobilised ligand", "tested at": "1 µM", "measurement": "remaining binding", "result": "96.3%"}
